Data as given in ChEMBL document CHEMBL1649571, “In vitro activity of TR-700, the active ingredient of the antibacterial prodrug TR-701, a novel oxazolidinone antibacterial agent” (2009).
In brackets after ≈: the same amount, converted by molar mass.

Key:
Format in all cases: functional
[1] = test system: Parvimonas micra; test: Antibacterial activity against Peptostreptococcus micros by CLSI M11-A7 agar dilution method
In short: (§1)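 Recent (2005 to 2008) clinical isolates. Anaerobes grown 48 h in an anaerobic glove box, with inoculum suspensions made in prereduced broth inside the box. A Steers replicator stamped the inoculum onto drug-supplemented agar. After absorption, plates were incubated 48 h at 37°C, then removed from the box and the MIC read. QC strains were run against the CLSI ranges.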

[2] = test system: Porphyromonas asaccharolytica; test: Antibacterial activity against Porphyromonas asaccharolytica by CLSI M11-A7 agar dilution method; in short: as §1
[3] = test system: Bacteroides ovatus; test: Antibacterial activity against Bacteroides ovatus by CLSI M11-A7 agar dilution method; in short: as §1
[4] = test system: Bacteroides fragilis; test: Antibacterial activity against Bacteroides fragilis by CLSI M11-A7 agar dilution method; in short: as §1
[5] = test system: Peptostreptococcus anaerobius; test: Antibacterial activity against Peptostreptococcus anaerobius by CLSI M11-A7 agar dilution method; in short: as §1
[6] = test system: Phocaeicola vulgatus; test: Antibacterial activity against Bacteroides vulgatus by CLSI M11-A7 agar dilution method; in short: as §1
[7] = test system: Prevotella sp.; test: Antibacterial activity against Prevotella sp. by CLSI M11-A7 agar dilution method; in short: as §1
[8] = test system: Clostridium perfringens; test: Antibacterial activity against Clostridium perfringens by CLSI M11-A7 agar dilution method
In short: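 Reference agar dilution MIC on recent (2005–2008) clinical isolates. Cultures grown 48 h in an anaerobic glove box; inoculum suspended in prereduced broth inside the box and stamped by Steers replicator onto drug-supplemented agar. Plates incubated 48 h at 37°C before MIC reading. QC strains run alongside, required to fall within CLSI ranges.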

[9] = test system: Bacteroides thetaiotaomicron; test: Antibacterial activity against Bacteroides thetaiotaomicron by CLSI M11-A7 agar dilution method; in short: as §1
[10] = test system: Streptococcus pyogenes; test: Antibacterial activity against Streptococcus pyogenes by CLSI M7-A7 broth microdilution broth microdilution method
In short: (§2)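 Reference broth microdilution MIC under aerobic conditions on recent (2005–2008) clinical isolates from U.S. and non-U.S. sites. QC strains run alongside, required to fall within published CLSI ranges.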

[11] = test system: Haemophilus influenzae; test: Antibacterial activity against Haemophilus influenzae by CLSI M7-A7 broth microdilution method
In short: (§3)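 Recent (2005 to 2008) clinical isolates from U.S. (80%) and non-U.S. (20%) sites. Aerobic MICs were determined by CLSI reference broth microdilution, with quality control strains checked against the published CLSI ranges.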

[12] = test system: Enterococcus faecium; test: Antibacterial activity against vancomycin-susceptible Enterococcus faecium by CLSI M7-A7 broth microdilution method; in short: as §2
[13] = test system: Streptococcus pneumoniae; test: Antibacterial activity against penicillin-resistant Streptococcus pneumoniae by CLSI M7-A7 broth microdilution method; in short: as §2
[14] = test system: Streptococcus pneumoniae; test: Antibacterial activity against penicillin-intermediate Streptococcus pneumoniae by CLSI M7-A7 broth microdilution method; in short: as §2
[15] = test system: Streptococcus agalactiae; test: Antibacterial activity against Streptococcus agalactiae by CLSI M7-A7 broth microdilution method; in short: as §2
[16] = test system: Moraxella catarrhalis; test: Antibacterial activity against Moraxella catarrhalis by CLSI M7-A7 broth microdilution method; in short: as §3
[17] = test system: Staphylococcus epidermidis; test: Antibacterial activity against methicillin-resistant Staphylococcus epidermidis by CLSI M7-A7 broth microdilution method; in short: as §2
[18] = test system: Enterococcus faecium; test: Antibacterial activity against vancomycin-resistant Enterococcus faecium by CLSI M7-A7 broth microdilution method; in short: as §2
[19] = test system: Enterococcus faecalis; test: Antibacterial activity against vancomycin-susceptible Enterococcus faecalis by CLSI M7-A7 broth microdilution method; in short: as §2
[20] = test system: Streptococcus pneumoniae; test: Antibacterial activity against penicillin-susceptible Streptococcus pneumoniae by CLSI M7-A7 broth microdilution method; in short: as §2
[21] = test system: Staphylococcus aureus; test: Antibacterial activity against community-acquired methicillin-resistant Staphylococcus aureus by CLSI M7-A7 broth microdilution method; in short: as §2
[22] = test system: Staphylococcus epidermidis; test: Antibacterial activity against methicillin-susceptible Staphylococcus epidermidis by CLSI M7-A7 broth microdilution method
[23] = test system: Staphylococcus aureus; test: Antibacterial activity against methicillin-susceptible Staphylococcus aureus by CLSI M7-A7 broth microdilution method; in short: as §2
[24] = test system: Staphylococcus aureus; test: Antibacterial activity against methicillin-resistant Staphylococcus aureus by CLSI M7-A7 broth microdilution method; in short: as §2
[25] = test system: Enterococcus faecalis; test: Antibacterial activity against vancomycin-resistant Enterococcus faecalis by CLSI M7-A7 broth microdilution method; in short: as §2

`Cc1ncc([N+](=O)[O-])n1CCO` [METRONIDAZOLE] gave an MIC [1] of at most 0.06 µg/mL, an MIC50 [1] of at most 0.06 µg/mL and an MIC90 [1] of over 32 µg/mL. It also gave an MIC50 [2] of 1 µg/mL (≈ 5.84 µM), an MIC90 [2] of 1 µg/mL (≈ 5.84 µM) and an MIC50 [3] of 1 µg/mL (≈ 5.84 µM). For the same compound, the MIC90 [3] was 1 µg/mL (≈ 5.84 µM), the MIC50 [4] was 0.12 µg/mL (≈ 0.701 µM) and the MIC90 [4] was 1 µg/mL (≈ 5.84 µM). The MIC50 [5] was 0.5 µg/mL (≈ 2.92 µM), the MIC90 [5] was 1 µg/mL (≈ 5.84 µM) and the MIC50 [6] was 0.25 µg/mL (≈ 1.46 µM). For the same compound, the MIC90 [6] was 0.25 µg/mL (≈ 1.46 µM), the MIC50 [7] was 0.5 µg/mL (≈ 2.92 µM) and the MIC90 [7] was over 32 µg/mL. The MIC50 [8] was 1 µg/mL (≈ 5.84 µM), the MIC90 [8] was over 32 µg/mL and the MIC50 [9] was 1 µg/mL (≈ 5.84 µM). The MIC90 [9] was 1 µg/mL (≈ 5.84 µM).
`CC(=O)NC[C@H]1CN(c2ccc(N3CCOCC3)c(F)c2)C(=O)O1` [LINEZOLID] was tested, and the MIC50 [10] was 1 µg/mL (≈ 2.96 µM), the MIC90 [10] was 2 µg/mL (≈ 5.93 µM) and the MIC50 [1] was 1 µg/mL (≈ 2.96 µM). It also gave an MIC90 [1] of 2 µg/mL (≈ 5.93 µM), an MIC50 [2] of 1 µg/mL (≈ 2.96 µM) and an MIC90 [2] of 2 µg/mL (≈ 5.93 µM). It also gave an MIC50 [11] of 16 µg/mL (≈ 47.4 µM), an MIC90 [11] of 32 µg/mL (≈ 94.9 µM) and an MIC50 [12] of 2 µg/mL (≈ 5.93 µM). It also gave an MIC90 [12] of 4 µg/mL (≈ 11.9 µM), an MIC50 [13] of 1 µg/mL (≈ 2.96 µM) and an MIC90 [13] of 1 µg/mL (≈ 2.96 µM). The MIC50 [14] was 1 µg/mL (≈ 2.96 µM), the MIC90 [14] was 1 µg/mL (≈ 2.96 µM) and the MIC50 [3] was 8 µg/mL (≈ 23.7 µM). It also gave an MIC90 [3] of 8 µg/mL (≈ 23.7 µM), an MIC50 [15] of 2 µg/mL (≈ 5.93 µM) and an MIC90 [15] of 2 µg/mL (≈ 5.93 µM). The MIC [4] was 4 µg/mL (≈ 11.9 µM), the MIC50 [4] was 4 µg/mL (≈ 11.9 µM) and the MIC90 [4] was 4 µg/mL (≈ 11.9 µM). It also gave an MIC50 [5] of 1 µg/mL (≈ 2.96 µM), an MIC90 [5] of 2 µg/mL (≈ 5.93 µM) and an MIC50 [16] of 8 µg/mL (≈ 23.7 µM). It also gave an MIC90 [16] of 8 µg/mL (≈ 23.7 µM), an MIC50 [17] of 1 µg/mL (≈ 2.96 µM) and an MIC90 [17] of 2 µg/mL (≈ 5.93 µM). It also gave an MIC50 [18] of 2 µg/mL (≈ 5.93 µM), an MIC90 [18] of 2 µg/mL (≈ 5.93 µM) and an MIC [6] of 2 µg/mL (≈ 5.93 µM). For the same compound, the MIC50 [6] was 2 µg/mL (≈ 5.93 µM), the MIC90 [6] was 4 µg/mL (≈ 11.9 µM) and the MIC50 [7] was 2 µg/mL (≈ 5.93 µM). It also gave an MIC90 [7] of 4 µg/mL (≈ 11.9 µM), an MIC50 [19] of 2 µg/mL (≈ 5.93 µM) and an MIC90 [19] of 2 µg/mL (≈ 5.93 µM). It also gave an MIC50 [20] of 1 µg/mL (≈ 2.96 µM), an MIC90 [20] of 1 µg/mL (≈ 2.96 µM) and an MIC50 [8] of 2 µg/mL (≈ 5.93 µM). It also gave an MIC90 [8] of 4 µg/mL (≈ 11.9 µM), an MIC50 [21] of 2 µg/mL (≈ 5.93 µM) and an MIC90 [21] of 4 µg/mL (≈ 11.9 µM). For the same compound, the MIC [9] was 4 µg/mL (≈ 11.9 µM), the MIC50 [9] was 4 µg/mL (≈ 11.9 µM) and the MIC90 [9] was 8 µg/mL (≈ 23.7 µM). It also gave an MIC50 [22] of 1 µg/mL (≈ 2.96 µM), an MIC90 [22] of 2 µg/mL (≈ 5.93 µM) and an MIC50 [23] of 2 µg/mL (≈ 5.93 µM). The MIC90 [23] was 4 µg/mL (≈ 11.9 µM), the MIC50 [24] was 2 µg/mL (≈ 5.93 µM) and the MIC90 [24] was 4 µg/mL (≈ 11.9 µM). The MIC50 [25] was 2 µg/mL (≈ 5.93 µM) and the MIC90 [25] was 2 µg/mL (≈ 5.93 µM).
`Cn1nnc(-c2ccc(-c3ccc(N4C[C@H](CO)OC4=O)cc3F)cn2)n1` [TEDIZOLID] gave an MIC50 [10] of 0.25 µg/mL (≈ 0.675 µM), an MIC90 [10] of 0.5 µg/mL (≈ 1.35 µM) and an MIC50 [1] of 0.25 µg/mL (≈ 0.675 µM). For the same compound, the MIC90 [1] was 0.5 µg/mL (≈ 1.35 µM), the MIC [2] was 0.25 µg/mL (≈ 0.675 µM) and the MIC50 [2] was 0.25 µg/mL (≈ 0.675 µM). For the same compound, the MIC90 [2] was 0.5 µg/mL (≈ 1.35 µM), the MIC50 [11] was 8 µg/mL (≈ 21.6 µM) and the MIC90 [11] was 16 µg/mL (≈ 43.2 µM). For the same compound, the MIC50 [12] was 0.5 µg/mL (≈ 1.35 µM), the MIC90 [12] was 1 µg/mL (≈ 2.7 µM) and the MIC50 [13] was 0.25 µg/mL (≈ 0.675 µM). It also gave an MIC90 [13] of 0.25 µg/mL (≈ 0.675 µM), an MIC50 [14] of 0.25 µg/mL (≈ 0.675 µM) and an MIC90 [14] of 0.25 µg/mL (≈ 0.675 µM). It also gave an MIC50 [3] of 2 µg/mL (≈ 5.4 µM), an MIC90 [3] of 8 µg/mL (≈ 21.6 µM) and an MIC50 [15] of 0.25 µg/mL (≈ 0.675 µM). It also gave an MIC90 [15] of 0.5 µg/mL (≈ 1.35 µM), an MIC50 [4] of 4 µg/mL (≈ 10.8 µM) and an MIC90 [4] of 4 µg/mL (≈ 10.8 µM). For the same compound, the MIC50 [5] was 0.25 µg/mL (≈ 0.675 µM), the MIC90 [5] was 0.5 µg/mL (≈ 1.35 µM) and the MIC50 [16] was 2 µg/mL (≈ 5.4 µM). For the same compound, the MIC90 [16] was 4 µg/mL (≈ 10.8 µM), the MIC50 [17] was 0.25 µg/mL (≈ 0.675 µM) and the MIC90 [17] was 0.5 µg/mL (≈ 1.35 µM). The MIC50 [18] was 0.5 µg/mL (≈ 1.35 µM), the MIC90 [18] was 0.5 µg/mL (≈ 1.35 µM) and the MIC50 [6] was 2 µg/mL (≈ 5.4 µM). The MIC90 [6] was 4 µg/mL (≈ 10.8 µM), the MIC50 [7] was 1 µg/mL (≈ 2.7 µM) and the MIC90 [7] was 4 µg/mL (≈ 10.8 µM). It also gave an MIC50 [19] of 0.5 µg/mL (≈ 1.35 µM), an MIC90 [19] of 1 µg/mL (≈ 2.7 µM) and an MIC50 [20] of 0.25 µg/mL (≈ 0.675 µM). For the same compound, the MIC90 [20] was 0.25 µg/mL (≈ 0.675 µM), the MIC50 [8] was 0.5 µg/mL (≈ 1.35 µM) and the MIC90 [8] was 2 µg/mL (≈ 5.4 µM). The MIC50 [21] was 0.5 µg/mL (≈ 1.35 µM), the MIC90 [21] was 0.5 µg/mL (≈ 1.35 µM) and the MIC [9] was 2 µg/mL (≈ 5.4 µM). It also gave an MIC50 [9] of 2 µg/mL (≈ 5.4 µM), an MIC90 [9] of 2 µg/mL (≈ 5.4 µM) and an MIC50 [22] of 0.25 µg/mL (≈ 0.675 µM). The MIC90 [22] was 0.5 µg/mL (≈ 1.35 µM), the MIC50 [23] was 0.5 µg/mL (≈ 1.35 µM) and the MIC90 [23] was 0.5 µg/mL (≈ 1.35 µM). It also gave an MIC50 [24] of 0.5 µg/mL (≈ 1.35 µM), an MIC90 [24] of 0.5 µg/mL (≈ 1.35 µM) and an MIC50 [25] of 0.5 µg/mL (≈ 1.35 µM). It also gave an MIC90 [25] of 0.5 µg/mL (≈ 1.35 µM).
